Converted amounts (≈) assume the structure as drawn.
tested on: Mycobacterium tuberculosis; assay: Antimycobacterial activity against isoniazid/rifampicin-resistant Mycobacterium tuberculosis 6133 clinical isolate incubated for 7 days by microplate Alamar Blue assay; type: functional; details: Mycobacterium tuberculosis, 6133, 168 h
How it was run: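 Fluorescence read-out. MIC is the lowest concentration that reduces fluorescence by at least 90% relative to the mean of replicate bacterium-only controls. Isoniazid and rifampicin were included as reference drugs.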

First: CCO/N=C1/CN(c2nc3c(cc2F)c(=O)c(C(=O)O)cn3C2CC2)CC1(C)CNC1CC1 (stereo not drawn)
Second: CO[C@H]1/C=C/O[C@@]2(C)Oc3c(C)c(O)c4c(O)c(c(/C=N/N5CCN(C)CC5)c(O)c4c3C2=O)NC(=O)/C(C)=C\C=C\[C@H](C)[C@H](O)[C@@H](C)[C@@H](O)[C@@H](C)[C@H](OC(C)=O)[C@@H]1C [RIFAMPIN]
The MIC90 of the first is lower: 0.11 µg/mL (≈ 0.24 µM) for the first, > 40 µg/mL for the second.

In the case of `NNC(=O)c1ccncc1` [ISONIAZID], the MIC90 is reported as 4 µg/mL (≈ 29.2 µM).
